Measurements taken from ChEMBL document CHEMBL4689842, “EUbOPEN Chemogenomics Library wave 1” (2021).
Where “and” joins values, the source holds several entries; their conditions need not be identical. Identical values can stand only once.

System: Fibroblast
Assay: Multiplex assay against human fibroblast
Assay type: toxicity, cell-based
Procedure, shortened: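 Values for tubulin, mitochondrial-mass and membrane-permeability phenotypes are per cents of cells with healthy nuclei. These cells were identified by CellPathfinder machine-learning gating of live cells that had been stained at seeding with Hoechst33342, BioTracker Green Microtubule Cytoskeleton Dye, MitoTracker Red and Annexin V Alexa Fluor 680 and imaged on a CQ1 microscope at 37°C and 5% CO2 after compound addition. The gating first set Hoechst high-intensity objects apart from normal cells, then split normal cells into healthy, pyknosed or fragmented nuclei, and pyknosed cells into mitotic or apoptotic.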

[1] = 12 h, 1 µM, compound concentration 1 uM, replicate 1
[2] = 12 h, 1 µM, compound concentration 1 uM, replicate 2
[3] = 24 h, 1 µM, compound concentration 1 uM, replicate 1
[4] = 24 h, 1 µM, compound concentration 1 uM, replicate 2
[5] = 12 h, 10 µM, compound concentration 10 uM, replicate 1
[6] = 12 h, 10 µM, compound concentration 10 uM, replicate 2
[7] = 24 h, 10 µM, compound concentration 10 uM, replicate 1
[8] = 24 h, 10 µM, compound concentration 10 uM, replicate 2
[9] = 48 h, 1 µM, compound concentration 1 uM, replicate 1
[10] = 48 h, 1 µM, compound concentration 1 uM, replicate 2
[11] = 48 h, 10 µM, compound concentration 10 uM, replicate 1
[12] = 48 h, 10 µM, compound concentration 10 uM, replicate 2

## CC(C)C(=O)Nc1n[nH]c2cc(-c3cccc(NS(=O)(=O)C4CC4)c3)ccc12
[1]
  Population Apoptotic (%): 85% and 80%
  Population Fragmented Nuclei (%): 36% and 25%
  Population Healthy Nuclei (%): 36% and 58%
  Population Hoechst High Intensity Objects (%): 13% and 11%
  Population Membrane Permeable-Phenotype (%): 8% and 7%
  Population Mitochondria Different-Phenotype (%): 0% and 6%
  Population Mitotic Cells (%): 14% and 20%
  Population Normal (%): 86% and 88%
  Population Pyknosed Nuclei (%): 26%
  Population Tubulin-Different-Phenotype (%): 6% and 2%
  Total Cell Count: 151 and 184
[2]
  Population Apoptotic (%): 100% and 50%
  Population Fragmented Nuclei (%): 56% and 43%
  Population Healthy Nuclei (%): 38% and 40%
  Population Hoechst High Intensity Objects (%): 34% and 18%
  Population Normal (%): 65% and 81%
  Population Pyknosed Nuclei (%): 6% and 15%
  Population Tubulin-Different-Phenotype (%): 15% and 30%
  Total Cell Count: 76 and 79
[3]
  Population Apoptotic (%): 65% and 60%
  Population Fragmented Nuclei (%): 40% and 28%
  Population Healthy Nuclei (%): 42% and 54%
  Population Hoechst High Intensity Objects (%): 8% and 9%
  Population Membrane Permeable-Phenotype (%): 17% and 7%
  Population Mitochondria Different-Phenotype (%): 1% and 2%
  Population Mitotic Cells (%): 34% and 39%
  Population Normal (%): 91% and 90%
  Population Pyknosed Nuclei (%): 17%
  Population Tubulin-Different-Phenotype (%): 8% and 4%
  Total Cell Count: 144 and 207
[4]
  Population Apoptotic (%): 42% and 33%
  Population Fragmented Nuclei (%): 47% and 51%
  Population Healthy Nuclei (%): 41% and 36%
  Population Hoechst High Intensity Objects (%): 23% and 22%
  Population Membrane Permeable-Phenotype (%): 15% and 11%
  Population Mitochondria Different-Phenotype (%): 15% and 0%
  Population Mitotic Cells (%): 57% and 66%
  Population Normal (%): 76% and 77%
  Population Pyknosed Nuclei (%): 11% and 12%
  Population Tubulin-Different-Phenotype (%): 11% and 22%
  Total Cell Count: 82 and 63

## C=CC(=O)Nc1ccc2ncnc(Nc3ccc(OCc4cccc(F)c4)c(Cl)c3)c2c1.Cc1ccc(S(=O)(=O)O)cc1
[1]
  Population Apoptotic (%): 53%
  Population Fragmented Nuclei (%): 25%
  Population Healthy Nuclei (%): 37%
  Population Hoechst High Intensity Objects (%): 7%
  Population Membrane Permeable-Phenotype (%): 28%
  Population Mitochondria Different-Phenotype (%): 9%
  Population Mitotic Cells (%): 46%
  Population Normal (%): 92%
  Population Pyknosed Nuclei (%): 36%
  Population Tubulin-Different-Phenotype (%): 26%
  Total Cell Count: 120
[2]
  Population Apoptotic (%): 50%
  Population Fragmented Nuclei (%): 6%
  Population Healthy Nuclei (%): 84%
  Population Hoechst High Intensity Objects (%): 5%
  Population Membrane Permeable-Phenotype (%): 3%
  Population Mitotic Cells (%): 50%
  Population Normal (%): 94%
  Population Pyknosed Nuclei (%): 8%
  Population Tubulin-Different-Phenotype (%): 29%
  Total Cell Count: 77
[5]
  Population Apoptotic (%): 77%
  Population Fragmented Nuclei (%): 27%
  Population Healthy Nuclei (%): 38%
  Population Hoechst High Intensity Objects (%): 15%
  Population Membrane Permeable-Phenotype (%): 15%
  Population Mitochondria Different-Phenotype (%): 7%
  Population Mitotic Cells (%): 22%
  Population Normal (%): 84%
  Population Pyknosed Nuclei (%): 33%
  Population Tubulin-Different-Phenotype (%): 27%
  Total Cell Count: 122
[6]
  Population Apoptotic (%): 75%
  Population Fragmented Nuclei (%): 14%
  Population Healthy Nuclei (%): 79%
  Population Hoechst High Intensity Objects (%): 10%
  Population Membrane Permeable-Phenotype (%): 4%
  Population Mitochondria Different-Phenotype (%): 22%
  Population Mitotic Cells (%): 25%
  Population Normal (%): 89%
  Population Pyknosed Nuclei (%): 6%
  Population Tubulin-Different-Phenotype (%): 16%
  Total Cell Count: 69
[3]
  Population Apoptotic (%): 65%
  Population Fragmented Nuclei (%): 26%
  Population Healthy Nuclei (%): 42%
  Population Hoechst High Intensity Objects (%): 9%
  Population Membrane Permeable-Phenotype (%): 31%
  Population Mitochondria Different-Phenotype (%): 2%
  Population Mitotic Cells (%): 34%
  Population Normal (%): 90%
  Population Pyknosed Nuclei (%): 31%
  Population Tubulin-Different-Phenotype (%): 40%
  Total Cell Count: 123
[4]
  Population Apoptotic (%): 55%
  Population Fragmented Nuclei (%): 4%
  Population Healthy Nuclei (%): 84%
  Population Hoechst High Intensity Objects (%): 5%
  Population Membrane Permeable-Phenotype (%): 2%
  Population Mitochondria Different-Phenotype (%): 8%
  Population Mitotic Cells (%): 44%
  Population Normal (%): 94%
  Population Pyknosed Nuclei (%): 10%
  Population Tubulin-Different-Phenotype (%): 33%
  Total Cell Count: 90
[7]
  Population Apoptotic (%): 61%
  Population Fragmented Nuclei (%): 31%
  Population Healthy Nuclei (%): 39%
  Population Hoechst High Intensity Objects (%): 8%
  Population Membrane Permeable-Phenotype (%): 37%
  Population Mitochondria Different-Phenotype (%): 9%
  Population Mitotic Cells (%): 38%
  Population Normal (%): 91%
  Population Pyknosed Nuclei (%): 28%
  Population Tubulin-Different-Phenotype (%): 48%
  Total Cell Count: 118
[8]
  Population Apoptotic (%): 53%
  Population Fragmented Nuclei (%): 12%
  Population Healthy Nuclei (%): 69%
  Population Hoechst High Intensity Objects (%): 6%
  Population Membrane Permeable-Phenotype (%): 14%
  Population Mitochondria Different-Phenotype (%): 24%
  Population Mitotic Cells (%): 46%
  Population Normal (%): 93%
  Population Pyknosed Nuclei (%): 18%
  Population Tubulin-Different-Phenotype (%): 32%
  Total Cell Count: 77
[9]
  Population Apoptotic (%): 64%
  Population Fragmented Nuclei (%): 34%
  Population Healthy Nuclei (%): 48%
  Population Hoechst High Intensity Objects (%): 8%
  Population Membrane Permeable-Phenotype (%): 28%
  Population Mitochondria Different-Phenotype (%): 0%
  Population Mitotic Cells (%): 35%
  Population Normal (%): 91%
  Population Pyknosed Nuclei (%): 16%
  Population Tubulin-Different-Phenotype (%): 26%
  Total Cell Count: 112
[10]
  Population Apoptotic (%): 50%
  Population Fragmented Nuclei (%): 31%
  Population Healthy Nuclei (%): 65%
  Population Hoechst High Intensity Objects (%): 14%
  Population Membrane Permeable-Phenotype (%): 18%
  Population Mitochondria Different-Phenotype (%): 8%
  Population Mitotic Cells (%): 50%
  Population Normal (%): 85%
  Population Pyknosed Nuclei (%): 2%
  Population Tubulin-Different-Phenotype (%): 41%
  Total Cell Count: 106
[11]
  Population Apoptotic (%): 81%
  Population Fragmented Nuclei (%): 40%
  Population Healthy Nuclei (%): 50%
  Population Hoechst High Intensity Objects (%): 18%
  Population Membrane Permeable-Phenotype (%): 17%
  Population Mitochondria Different-Phenotype (%): 9%
  Population Mitotic Cells (%): 18%
  Population Normal (%): 81%
  Population Pyknosed Nuclei (%): 8%
  Population Tubulin-Different-Phenotype (%): 49%
  Total Cell Count: 154
[12]
  Population Apoptotic (%): 100%
  Population Fragmented Nuclei (%): 22%
  Population Healthy Nuclei (%): 76%
  Population Hoechst High Intensity Objects (%): 11%
  Population Membrane Permeable-Phenotype (%): 12%
  Population Mitochondria Different-Phenotype (%): 3%
  Population Mitotic Cells (%): 0%
  Population Normal (%): 88%
  Population Pyknosed Nuclei (%): 1%
  Population Tubulin-Different-Phenotype (%): 6%
  Total Cell Count: 86
